The target of experiment [1] is Sigma non-opioid intracellular receptor 1 (Cavia porcellus) (UniProt Q60492). The experiment in a line: Relative affinity for sigma-1 compared to sigma-2 type receptors.
Experiment [2] deals with Sigma 2 receptor. In words: Displacement of [3H]-DTG from Sigma opioid receptor type 2 in rat liver membrane. Format: cell membranes. In a few lines:
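Liver membranes from male Sprague-Dawley rats (160 μg protein) with 5 nM [3H]DTG plus 1 μM dextralorphan masking σ1 sites. Twelve ligand concentrations (0.05–10 000 nM or 0.5–100 000 nM), 50 mM Tris-HCl pH 8.0, 120 min, 25 °C. Nonspecific binding by 10 μM haloperidol. Filtration and counting. Ki from IC50 by Cheng–Prusoff; 2–3 experiments ± SEM.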
(In general: Displacement assays read how much labelled ligand stays bound in the presence of the test substance.)

For orientation: Ki means a dissociation constant, usually derived from enzyme kinetics or from competition with a known ligand. Read a low Ki as tighter binding.

Sequence of Sigma non-opioid intracellular receptor 1 (Cavia porcellus) (Q60492 whole entry, looked up): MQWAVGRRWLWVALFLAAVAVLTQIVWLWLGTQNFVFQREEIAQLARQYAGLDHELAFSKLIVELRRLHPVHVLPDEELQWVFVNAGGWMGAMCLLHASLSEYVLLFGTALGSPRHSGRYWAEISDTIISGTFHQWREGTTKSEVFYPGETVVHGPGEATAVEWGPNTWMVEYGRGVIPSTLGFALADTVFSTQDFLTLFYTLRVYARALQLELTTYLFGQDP

Take `COc1ccc(CC(=O)N(C)CCN2CCCC2)cc1`: the Ratio in experiment [1] is 1.8. The compound further came in with a Ki in experiment [2] of 1220 nM.
In the case of `CN(CCc1ccc(N)cc1)CCN1CCCC1`, in experiment [1], the Ratio was found to be 0.28. In experiment [2], this compound had a Ki of 974 nM.
Take `COc1ccc(CCN(C)CCN2CCCC2)cc1`: in experiment [1], the Ratio stood at 0.12. This compound returned a Ki in experiment [2] of 256 nM.
The like results for `CN(CCN1CCCC1)C(=O)Cc1ccc([N+](=O)[O-])cc1` were, in that order, 1.5 and 596 nM.
Turning to `CN(CCc1ccccc1N)CCN1CCCC1`, in experiment [1], the Ratio was determined as 0.45. The compound also showed a Ki in experiment [2] of 640 nM.
Regarding `CN(CCc1cccc(N)c1)CCN1CCCC1`, in experiment [1], the Ratio came out at 0.26. The affinity in experiment [2], expressed as Ki, was 2240 nM.
On to `COc1ccccc1CC(=O)N(C)CCN1CCCC1`, for which affinity in experiment [2] was put at a Ki of 3170 nM.
As for `CN(CCc1ccc([N+](=O)[O-])cc1)CCN1CCCC1`, in experiment [1], the Ratio amounted to 0.07. This compound yielded a Ki in experiment [2] of 62.7 nM.
Turning to `CN(CCc1ccccc1[N+](=O)[O-])CCN1CCCC1`, the Ratio in experiment [1] turned out to be 0.02. For the same compound, the Ki in experiment [2] worked out at 311 nM.
As for `CN(CCN1CCCC1)C(=O)Cc1cccc([N+](=O)[O-])c1`, the Ratio in experiment [1] was determined as 3. The compound also gave a Ki in experiment [2] of 539 nM.
Take `CN(CCN1CCCC1)C(=O)Cc1ccccc1[N+](=O)[O-]`: the Ratio in experiment [1] amounted to 0.49. In experiment [2], this compound returned a Ki of 1490 nM.
On to `COc1ccccc1CCN(C)CCN1CCCC1`, for which, in experiment [1], the Ratio is 0.11. Besides, the Ki in experiment [2] came to 144 nM.
The corresponding values for `COc1cccc(CC(=O)N(C)CCN2CCCC2)c1` are 2.8 and 1110 nM.
As to `CN(CCc1cccc([N+](=O)[O-])c1)CCN1CCCC1`, the Ratio in experiment [1] was 0.07. The compound further displayed a Ki in experiment [2] of 95.2 nM.
With `COc1cccc(CCN(C)CCN2CCCC2)c1`, in experiment [1], the Ratio came out at 0.11. Also, in experiment [2], affinity was put at a Ki of 209 nM.

For the origin of these results see ChEMBL document CHEMBL1129631, “Synthesis and evaluation of aryl-substituted N-(arylethyl)-N-methyl-2-(1-pyrrolidinyl)ethylamines and corresponding arylacetamides for sigma receptor affinity” (J Med Chem, 1996).
